In ChEMBL document CHEMBL1821590, “Novel dihydropyrimidines and its pyrazole derivatives: synthesis and pharmacological screening” (Eur J Med Chem, 2011):
Converted amounts (≈) assume the structure as drawn.

Legend:
Format in all cases: functional
[1] = Antioxidant activity assessed as inhibition of lipid peroxidation using egg lecithin liposomes incubated for 1 hr
How it was run: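 Egg lecithin (3 mg/mL, phosphate buffer pH 7.4) sonicated 10 min to form liposomes. Sample or ascorbic acid (12.5–100 µg/mL) added. Peroxidation induced with FeCl3 and L-ascorbic acid, 1 h at 37 °C. Stopped with HCl/TCA/TBA/BHA, boiled 15 min, centrifuged, supernatant read at 532 nm. Triplicate. % inhibition vs control. IC50 derived.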

[2] = Antioxidant activity assessed as hydrogen peroxide scavenging activity after 10 mins
How it was run: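 H2O2 (20 mM) in PBS pH 7.4. 1 mL of sample or ascorbic acid in methanol (12.5–100 µg/mL) added to 2 mL H2O2 solution. A230 read after 10 min. % inhibition = [1 − (Vt/Vc)] × 100. Triplicate, averaged. IC50 derived from % inhibition across concentrations.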

[3] = test system: Staphylococcus aureus; test: Antimicrobial activity against Staphylococcus aureus at 100 ug/ml by agar plate diffusion technique; settings: read-out: IZ
How it was run: (§1)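 Agar plate diffusion against E. coli, P. aeruginosa, S. aureus and B. subtilis, with compounds at 25, 50 and 100 µg/mL. Streptomycin as standard.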

[4] = test system: Metaphire posthuma; test: Anthelmintic activity against Pheretima posthuma assessed as time taken for complete parasite paralysis at 0.2% w/v
How it was run: (§2)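 Earthworms (Pheretima posthuma) exposed to test solutions at 0.1, 0.2 and 0.5% w/v; time in minutes to complete paralysis (worms motionless) recorded. Albendazole as standard. Mean of three determinations ± S.D.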

[5] = test system: Pseudomonas aeruginosa; test: Antimicrobial activity against Pseudomonas aeruginosa at 100 ug/ml by agar plate diffusion technique; settings: read-out: IZ; how it was run: as §1
[6] = test system: Escherichia coli; test: Antimicrobial activity against Escherichia coli at 50 ug/ml by agar plate diffusion technique; settings: read-out: IZ; how it was run: as §1
[7] = test system: Escherichia coli; test: Antimicrobial activity against Escherichia coli at 25 ug/ml by agar plate diffusion technique; settings: read-out: IZ; how it was run: as §1
[8] = test system: Pseudomonas aeruginosa; test: Antimicrobial activity against Pseudomonas aeruginosa at 50 ug/ml by agar plate diffusion technique; settings: read-out: IZ; how it was run: as §1
[9] = test system: Bacillus subtilis; test: Antimicrobial activity against Bacillus subtilis at 25 ug/ml by agar plate diffusion technique; settings: read-out: IZ; how it was run: as §1
[10] = test system: Metaphire posthuma; test: Anthelmintic activity against Pheretima posthuma assessed as time taken for complete parasite paralysis at 0.5% w/v; how it was run: as §2
[11] = test system: Bacillus subtilis; test: Antimicrobial activity against Bacillus subtilis at 100 ug/ml by agar plate diffusion technique; settings: read-out: IZ; how it was run: as §1
[12] = Antioxidant activity assessed as nitric oxide radical scavenging activity after 150 mins
How it was run: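 10 mM sodium nitroprusside (4 mL), PBS pH 7.4 (1 mL) and sample or ascorbic acid in DMSO (1 mL, 12.5–100 µg/mL), incubated 150 min at 25 °C. Nitrite detected with sulphanilic acid (5 min) then naphthylethylenediamine (30 min, diffused light). Read at […]. Triplicate. % inhibition = [1 − (Vt/Vc)] × 100. IC50 derived from it.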

[13] = test system: Candida albicans; test: Antimicrobial activity against Candida albicans at 100 ug/ml by paper disc method; settings: read-out: IZ
How it was run: (§3)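 Paper disc method against A. niger and C. albicans, with compounds at 25, 50 and 100 µg/mL. Amphotericin-B as standard.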

[14] = Antioxidant activity assessed as potassium ferricyanide ion reducing power after 20 mins
How it was run: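 Oyaizu method. Samples or ascorbic acid in DMF (12.5–100 µg/mL) mixed with 0.2 M phosphate buffer pH 6.6 and 1% potassium ferricyanide, 20 min at 50 °C. 10% TCA added, centrifuged. Supernatant mixed with water and 0.1% FeCl3, read at 700 nm. % = [(Vt/Vc) − 1] × 100. IC50 derived.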

[15] = test system: Candida albicans; test: Antimicrobial activity against Candida albicans at 25 ug/ml by paper disc method; settings: read-out: IZ; how it was run: as §3
[16] = test system: Pseudomonas aeruginosa; test: Antimicrobial activity against Pseudomonas aeruginosa at 25 ug/ml by agar plate diffusion technique; settings: read-out: IZ; how it was run: as §1
[17] = test system: Metaphire posthuma; test: Anthelmintic activity against Pheretima posthuma assessed as time taken for parasite death at 0.5% w/v
How it was run: (§4)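 Earthworms (Pheretima posthuma, spelled Perituma posthuma in text) exposed to test compounds at 0.1, 0.2 and 0.5% w/v. Albendazole served as standard, with an untreated control. Paralysis was recorded as the time until worms became motionless, then time to death was recorded, in minutes. Each value is the mean of three determinations with S.D.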

[18] = test system: Aspergillus niger; test: Antimicrobial activity against Aspergillus niger at 25 ug/ml by paper disc method; settings: read-out: IZ; how it was run: as §3
[19] = test system: Metaphire posthuma; test: Anthelmintic activity against Pheretima posthuma assessed as time taken for parasite death at 0.2% w/v; how it was run: as §4
[20] = test system: Aspergillus niger; test: Antimicrobial activity against Aspergillus niger at 50 ug/ml by paper disc method; settings: read-out: IZ; how it was run: as §3
[21] = test system: Metaphire posthuma; test: Anthelmintic activity against Pheretima posthuma assessed as time taken for parasite death at 0.1% w/v; how it was run: as §4
[22] = test system: Escherichia coli; test: Antimicrobial activity against Escherichia coli at 100 ug/ml by agar plate diffusion technique; settings: read-out: IZ; how it was run: as §1
[23] = test system: Staphylococcus aureus; test: Antimicrobial activity against Staphylococcus aureus at 50 ug/ml by agar plate diffusion technique; settings: read-out: IZ; how it was run: as §1
[24] = test system: Metaphire posthuma; test: Anthelmintic activity against Pheretima posthuma assessed as time taken for complete parasite paralysis at 0.1% w/v; how it was run: as §2
[25] = Antiinflammatory activity assessed as inhibition of albumin denaturation at 100 ug/ml by UV-visible spectrophotometry
How it was run: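 Compounds dissolved in minimal DMF, diluted in PBS pH 7.4 (final DMF <2.5%). 1 mL test solution (100 µg/mL) plus 1 mL 1% albumin in PBS, 15 min at 27 ± 1 °C, then heated 10 min at 60 ± 1 °C. After cooling, turbidity read at 660 nm. % inhibition = [(Vt/Vc) − 1] × 100 against a no-drug control. Triplicate, averaged. Diclofenac standard.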

[26] = test system: Candida albicans; test: Antimicrobial activity against Candida albicans at 50 ug/ml by paper disc method; settings: read-out: IZ; how it was run: as §3
[27] = test system: Staphylococcus aureus; test: Antimicrobial activity against Staphylococcus aureus at 25 ug/ml by agar plate diffusion technique; settings: read-out: IZ; how it was run: as §1
[28] = test system: Bacillus subtilis; test: Antimicrobial activity against Bacillus subtilis at 50 ug/ml by agar plate diffusion technique; settings: read-out: IZ; how it was run: as §1
[29] = test system: Aspergillus niger; test: Antimicrobial activity against Aspergillus niger at 100 ug/ml by paper disc method; settings: read-out: IZ; how it was run: as §3

SMILES	IC50 [1] [µg/mL]	IC50 [2] [µg/mL]	zone of inhibition at 100 µg/mL [3] [mm]	Time [4] [min]	zone of inhibition at 50 µg/mL [6] [mm]	zone of inhibition at 25 µg/mL [7] [mm]	zone of inhibition at 25 µg/mL [9] [mm]	Time [10] [min]	zone of inhibition at 100 µg/mL [11] [mm]	IC50 [12] [µg/mL]	zone of inhibition at 100 µg/mL [13] [mm]	IC50 [14] [µg/mL]	zone of inhibition at 25 µg/mL [15] [mm]	Time [17] [min]	zone of inhibition at 25 µg/mL [18] [mm]	Time [19] [min]	zone of inhibition at 50 µg/mL [20] [mm]	zone of inhibition at 50 µg/mL [23] [mm]	zone of inhibition at 25 µg/mL [27] [mm]	zone of inhibition at 50 µg/mL [28] [mm]	further results
CCOC(=O)c1cnn(-c2nc(-c3ccccc3O)c(C#N)c(=O)n2C)c1N	57 (≈ 150 µM)	58 (≈ 152 µM)	22.8	40.03	17.3	13.5	13.9	38.52	23.1	64 (≈ 168 µM)	15.5	48 (≈ 126 µM)	10.6	47.23	9.21	49.54	12.6	17.4	12.3	14.2	zone of inhibition at 100 µg/mL [5]: 21.1 mm; zone of inhibition at 50 µg/mL [8]: 15 mm; zone of inhibition at 25 µg/mL [16]: 10.2 mm; Time [21]: 55.2 min; zone of inhibition at 100 µg/mL [22]: 24.4 mm; Time [24]: 43.09 min; inhibition [25]: 54.4%; zone of inhibition at 50 µg/mL [26]: 14.5 mm; zone of inhibition at 100 µg/mL [29]: 18.1 mm
Cn1c(NN)nc(-c2ccc(Cl)cc2)c(C#N)c1=O	46 (≈ 167 µM)	41 (≈ 149 µM)	20.6	40.13	10.9	8.18	10.2	37.67	24.1	59 (≈ 214 µM)	17.3	44 (≈ 160 µM)	12.8	42.54	14.6	46.45	16.8	15.5	11.2	16	zone of inhibition at 100 µg/mL [5]: 14.9 mm; zone of inhibition at 50 µg/mL [8]: 10.2 mm; zone of inhibition at 25 µg/mL [16]: 7.64 mm; Time [21]: 58.3 min; zone of inhibition at 100 µg/mL [22]: 12.4 mm; Time [24]: 42.1 min; inhibition [25]: 61.2%; zone of inhibition at 50 µg/mL [26]: 15.7 mm; zone of inhibition at 100 µg/mL [29]: 21.4 mm
CCOC(=O)c1cnn(-c2nc(-c3ccccc3Cl)c(C#N)c(=O)n2C)c1N	102 (≈ 256 µM)	98 (≈ 246 µM)	24.3	42.05	20.5	13.2	13.4	46.18	26.2	93 (≈ 233 µM)	20.2	78 (≈ 196 µM)	11.5	51.7	12.2	57.5	15.1	18.3	14.6	17.2	zone of inhibition at 100 µg/mL [5]: 23.9 mm; zone of inhibition at 50 µg/mL [8]: 16.3 mm; zone of inhibition at 25 µg/mL [16]: 12.2 mm; Time [21]: 72.26 min; zone of inhibition at 100 µg/mL [22]: 26.9 mm; Time [24]: 58.08 min; inhibition [25]: 74.2%; zone of inhibition at 50 µg/mL [26]: 14.9 mm; zone of inhibition at 100 µg/mL [29]: 22.4 mm
CSc1nc(-c2cccs2)c(C#N)c(=O)n1C	83 (≈ 315 µM)	72 (≈ 273 µM)	11.1	38.48	6.29	5.86	10.4	33.35	18.5	87 (≈ 330 µM)	21.8	71 (≈ 270 µM)	10.6	42.34	13	47.82	15.6	8.92	6.29	12.9	Time [21]: 45.24 min; zone of inhibition at 100 µg/mL [22]: 8.78 mm; Time [24]: 39.78 min; inhibition [25]: 62.1%; zone of inhibition at 50 µg/mL [26]: 13.8 mm; zone of inhibition at 100 µg/mL [29]: 22.6 mm
CSc1nc(-c2ccco2)c(C#N)c(=O)n1C	90 (≈ 364 µM)	79 (≈ 319 µM)	12.6	36.59	6.12	5.74	11.1	32.55	15.6	108 (≈ 437 µM)	18.4	68 (≈ 275 µM)	13	53.98	12.3	55.49	15.9	9.12	7.06	12.2	Time [21]: 60.18 min; zone of inhibition at 100 µg/mL [22]: 7.82 mm; Time [24]: 42.68 min; inhibition [25]: 57.2%; zone of inhibition at 50 µg/mL [26]: 16.8 mm; zone of inhibition at 100 µg/mL [29]: 23.5 mm
CN[C@@H]1[C@H](O[C@H]2[C@H](O[C@H]3[C@H](O)[C@@H](O)[C@H](N=C(N)N)[C@@H](O)[C@@H]3N=C(N)N)O[C@@H](C)[C@]2(O)C=O)O[C@@H](CO)[C@H](O)[C@H]1O [STREPTOMYCIN]	–	–	29.5	–	21.1	15.8	15.1	–	31.8	–	–	–	–	–	–	–	–	22.4	15.4	20.2	zone of inhibition at 100 µg/mL [5]: 30.3 mm; zone of inhibition at 50 µg/mL [8]: 18.7 mm; zone of inhibition at 25 µg/mL [16]: 13.4 mm; zone of inhibition at 100 µg/mL [22]: 28.7 mm
CSc1nc(-c2ccc(N(C)C)cc2)c(C#N)c(=O)n1C	98 (≈ 326 µM)	84 (≈ 280 µM)	9.38	44.52	–	–	10.3	40.22	20.3	93 (≈ 310 µM)	17.9	78 (≈ 260 µM)	11.8	54.1	11.1	55.59	14.5	8.25	6.38	13.9	zone of inhibition at 100 µg/mL [5]: 10.6 mm; zone of inhibition at 50 µg/mL [8]: 8.52 mm; zone of inhibition at 25 µg/mL [16]: 6.06 mm; Time [21]: 47.57 min; Time [24]: 35.25 min; inhibition [25]: 19.3%; zone of inhibition at 50 µg/mL [26]: 14.4 mm; zone of inhibition at 100 µg/mL [29]: 19.7 mm
